What was measured:
[1] = system: T. b. brucei (Squib 427 strain); assay: In vitro activity against T. b. brucei; format: cell-based; details: Trypanosoma brucei, read-out: T. b. bruc. EC50
PMM cytotoxicity = format: cell-based, mouse; details: Swiss, mouse
[2] = system: primary peritoneal mouse macrophages (PMM); assay: PMM cytotoxicity; format: cell-based; details: read-out: PMM CC50; primary peritoneal mouse macrophages
[3] = system: T. b. rhodesiense (STIB-900 strain); assay: In vitro activity against T. b. rhodesiense; format: cell-based; details: Trypanosoma brucei, read-out: T. b. rhod. EC50
How it was run: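 STIB-900 parasites, axenic in HMI-9 with 10% FBS at 37 °C and 5% CO2, seeded at 4×10^3 parasites/well. Test compound was given as ten 4-fold dilutions (top 64 μM, <1% DMSO). Growth period […], then resazurin added and fluorescence measured after 24 h. IC50 from a sigmoid variable-slope fit versus untreated controls; mean ± SEM, 2–4 experiments. Suramin as reference.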

MRC-5SV2 cytotoxicity = format: cell-based, human; details: human, MRC-5SV2 cells
How it was run: (§1)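 MRC-5SV2 cells (3×10^4 cells/mL) in MEM with Earl's salts, L-glutamine, NaHCO3 and 5% inactivated FCS, at 37 °C and 5% CO2. Exposure to test compound (ten 4-fold dilutions, top 64 μM, <1% DMSO) lasted 3 days. Resazurin was then added for 4 h at 37 °C, with fluorescence read at ex 550/em 590 nm. CC50 from % reduction relative to untreated (100%) and medium-only (0%) controls.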

[4] = Microsomal stability assay, human; format: in vitro ADME; details: pooled human liver microsomes (microsomal (S9) fractions), % remaining parent compound; for remaining at 0 h: 0 min; for remaining at 0.25 h: 15 min; for remaining at 0.5 h: 30 min; for remaining at 1 h: 60 min
[5] = Microsomal stability assay, hamster; format: in vitro ADME; details: hamster microsomal (S9) fractions, % remaining parent compound; for remaining at 0 h: 0 min; for remaining at 0.25 h: 15 min; for remaining at 0.5 h: 30 min; for remaining at 1 h: 60 min
[6] = system: T. cruzi Tulahuen CL2 β-galactosidase strain; assay: In vitro activity against T. cruzi intracellular amastigotes in MRC-5SV2 cells; format: cell-based; details: Trypanosoma cruzi, MRC-5 SV2, 168 h, read-out: T. cruzi EC50
How it was run: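 Nifurtimox-sensitive Tulahuen CL2 β-galactosidase parasites infected MRC-5SV2 fibroblasts in MEM with 200 mM L-glutamine, 16.5 mM NaHCO3 and 5% inactivated FCS, at 37 °C and 5% CO2. Wells held 4×10^3 cells and 4×10^4 parasites. Test compound was given as ten 4-fold dilutions (top 64 μM, <1% DMSO) for 7 days. CPRG was then added for 4 h at 37 °C and absorbance read at 540 nm. IC50 from % reduction versus untreated-infected controls; mean ± SEM, 2–4 experiments. Benznidazole reference.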

[7] = system: L. infantum MHOM/MA (BE)/67; format: cell-based, Leishmania infantum
How it was run: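 Intracellular amastigotes of hamster spleen origin infected Swiss mouse peritoneal macrophages (elicited 2 days with 2% potato starch), in RPMI-1640 with 5% inactivated FCS, at 37 °C and 5% CO2, 4.5×10^5 parasites/well. Test compound (ten 4-fold dilutions, top 64 μM, <1% DMSO) was added 2 h post-infection. After 5 days, amastigotes/macrophage were counted after 10% Giemsa. IC50 was derived from % reduction versus controls; mean ± SEM, 2–4 experiments. Miltefosine reference.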

MRC-5SV2 cells = assay: MRC-5SV2 cytotoxicity; format: cell-based, human; details: read-out: MRC-5 CC50, 3 days incubation
How it was run: as §1

[8] = PMM CC50, primary peritoneal mouse macrophages
[9] = MRC-5 CC50, MRC-5SV2 cells, 3 days incubation

Row | Structure (SMILES) | EC50 [1] [µM] | CC50 at 5 days (PMM cytotoxicity; [8]) [µM] | EC50 [3] [µM] | CC50 at 3 days (MRC-5SV2 cytotoxicity; [9]) [µM] | remaining at 0 h ([4]; CYP – NADPH (Phase-I)) [%] | remaining at 0.25 h ([4]; CYP – NADPH (Phase-I)) [%] | remaining at 0.5 h ([4]; CYP – NADPH (Phase-I)) [%] | remaining at 1 h ([4]; CYP – NADPH (Phase-I)) [%] | remaining at 0 h ([4]; UGT Enz. (Phase-II)) [%] | remaining at 0.25 h ([4]; UGT Enz. (Phase-II)) [%] | remaining at 0.5 h ([4]; UGT Enz. (Phase-II)) [%] | remaining at 1 h ([4]; UGT Enz. (Phase-II)) [%] | remaining at 0 h ([5]; CYP – NADPH (Phase-I)) [%] | remaining at 0.25 h ([5]; CYP – NADPH (Phase-I)) [%] | remaining at 0.5 h ([5]; CYP – NADPH (Phase-I)) [%] | remaining at 1 h ([5]; CYP – NADPH (Phase-I)) [%] | remaining at 0 h ([5]; UGT Enz. (Phase-II)) [%] | remaining at 0.25 h ([5]; UGT Enz. (Phase-II)) [%] | remaining at 0.5 h ([5]; UGT Enz. (Phase-II)) [%] | EC50 [6] [µM] | other results
1 | Cc1ncnc2c1c(Cl)cn2[C@@H]1O[C@H](CO)[C@@H](O)[C@H]1O [compound 7] | 4.78 ± 2.19 | > 64 | 0.84 ± 0.63 | 54.8 ± 2.52 | 100 | 96 | 97 | 96 | 100 | 102 | 97 | 96 | 100 | 95 | 93 | 93 | 100 | 96 | 100 | 3.61 ± 1.24 | CC50 [2]: 32 µM; remaining at 1 h ([5]; UGT Enz. (Phase-II)): 102%
2 | CCc1cn([C@@H]2O[C@H](CO)[C@@H](O)[C@H]2O)c2ncnc(C)c12 [compound 13] | 0.75 ± 0.18 | > 64 | 0.43 ± 0.06 | > 64 | 100 | 89 | 92 | 96 | 100 | 105 | 102 | 96 | 100 | 93 | 102 | 91 | 100 | 101 | 103 | 2.54 ± 0.47 | fold improved activity against L. infantum compared to the 7-methyl analogue 9 ([7]; versus compound 9): 8 fold; remaining at 1 h ([5]; UGT Enz. (Phase-II)): 108%
3 | Cc1ncnc2c1c(C1=CCN(C)CC1)cn2[C@@H]1O[C@H](CO)[C@@H](O)[C@H]1O [compound 23] | > 64 | – | > 64 | – | – | – | – | – | – | – | – | – | – | – | – | – | – | – | – | > 64 | CC50 at 5 days (PMM cytotoxicity): > 64 µM; EC50 ([7]; Leishmania infantum, Macrophage, in Mus musculus, 120 h, read-out: L. inf. EC50): > 64 µM; CC50 at 3 days (MRC-5SV2 cytotoxicity): > 64 µM
4 | CCc1cn([C@@H]2O[C@H](CO)[C@@H](O)[C@H]2O)c2ncnc(N)c12 [compound 39, 7-ethyl-7-deazaadenosine] | 0.65 ± 0.02 | > 64 | 0.5 ± 0.03 | 50.4 | – | – | – | – | – | – | – | – | – | – | – | – | – | – | – | 0.99 ± 0.25 | CC50 (MRC-5SV2 cells): > 64 µM
5 | CCOc1ncnc2c1c(CC)cn2[C@@H]1O[C@H](CO)[C@@H](O)[C@H]1O [compound 42] | 1.25 ± 0.06 | > 64 | 2.06 ± 0.51 | 52.5 | – | – | – | – | – | – | – | – | – | – | – | – | – | – | – | 7.71 ± 0.91 | CC50 (MRC-5SV2 cells): > 64 µM
